{"source": "paper PMC10888821", "about": "(bioRxiv, 2024)", "key": {"Sm20S β2": {"tested_on": "Sm20S β2", "experiment": "Sm20S pre-incubated with 10 μM inhibitor, assayed with mca-FnKRR-K", "type": "biochemical, Schistosoma mansoni", "settings": "extended pre-incubation with 10 μM inhibitor", "summary_of_the_method": "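Sm20S was pre-incubated with test compound, then assayed with mca-FnKRR-K(dnp) and Z-LRR-amc. Fluorescence was read at 24°C: ex/em 320/400 nm (mca) and 360/460 nm (amc). Technical triplicates.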"}, "Sm20S β5 subunit [1]": {"target": "T1, Sm20S β5 subunit (Schistosoma mansoni, UniProt A0A5K4F079)", "T1 sequence (A0A5K4F079 63-264)": "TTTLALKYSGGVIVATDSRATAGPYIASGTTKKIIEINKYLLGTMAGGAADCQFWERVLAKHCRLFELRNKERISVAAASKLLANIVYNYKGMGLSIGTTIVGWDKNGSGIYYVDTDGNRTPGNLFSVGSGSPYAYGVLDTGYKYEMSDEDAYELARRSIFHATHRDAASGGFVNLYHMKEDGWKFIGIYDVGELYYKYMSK", "experiment": "Inhibition of single-step enriched Sm20S, β5 substrate", "type": "biochemical", "summary_of_the_method": "(§1)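 Sm20S was single-step enriched: worm lysate in Tris/E-64 pH 7.5, ammonium sulfate precipitation at 30 and 60% saturation, then 100 kDa concentration. Assay buffer contained pepstatin, E-64 and AEBSF. Substrates were mca-VDQMDGW-K(dnp)-NH2 (β1), mca-FnKRR-K(dnp)-NH2 (β2) and FNKL-amc (β5), tested across test compound concentrations. Reads were at ex/em 320/400 (mca) or 340/460 (amc). Technical triplicates.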"}, "Sm20S β2 subunit [2]": {"target": "T2, Sm20S β2 subunit (Schistosoma mansoni, UniProt G4VSW3)", "T2 sequence (G4VSW3 39-281)": "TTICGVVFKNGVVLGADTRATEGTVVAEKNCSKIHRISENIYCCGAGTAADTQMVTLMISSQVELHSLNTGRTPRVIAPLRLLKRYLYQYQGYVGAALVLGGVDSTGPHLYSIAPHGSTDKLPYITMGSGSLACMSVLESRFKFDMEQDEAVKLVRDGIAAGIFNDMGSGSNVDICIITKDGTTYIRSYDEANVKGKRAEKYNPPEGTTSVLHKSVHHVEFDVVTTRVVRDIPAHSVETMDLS", "T2 sequence (UPI0001A6248C 1-194 partner)": "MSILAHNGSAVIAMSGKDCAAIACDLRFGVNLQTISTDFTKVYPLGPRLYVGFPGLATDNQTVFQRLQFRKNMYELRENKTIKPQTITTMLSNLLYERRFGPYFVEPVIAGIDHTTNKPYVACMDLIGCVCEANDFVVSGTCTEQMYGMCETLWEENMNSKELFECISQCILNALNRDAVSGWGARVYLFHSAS", "experiment": "Dose-response assay of purified Sm20S with Z-LRR-amc", "type": "biochemical", "settings": "read-out: inhibition of β2 subunit activity", "summary_of_the_method": "(§2)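 Purified Sm20S was obtained from adult S. mansoni worms by ammonium sulfate precipitation, gel filtration and DEAE anion exchange. It was preincubated 15 min with test compound (20 μM to 9 nM, or 740 nM to 0.3 nM), then given 10 μM substrate: Suc-LLVY-amc (β5), Z-LLE-amc (β1) or Z-LRR-amc (β2). Maximum velocity over 8 sequential readings (RFU/sec) was normalized to 0.1% DMSO. Technical triplicates.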"}, "Sm20S β1 subunit [3]": {"target": "T3, Sm20S β1 subunit (Schistosoma mansoni, UniProt G4V926)", "T3 sequence (G4V926 26-225)": "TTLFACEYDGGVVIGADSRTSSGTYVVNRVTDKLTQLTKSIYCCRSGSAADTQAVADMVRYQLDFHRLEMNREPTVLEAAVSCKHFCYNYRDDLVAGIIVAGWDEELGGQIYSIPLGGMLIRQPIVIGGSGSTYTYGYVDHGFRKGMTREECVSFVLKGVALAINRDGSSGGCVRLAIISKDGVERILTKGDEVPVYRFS", "experiment": "Inhibition of single-step enriched Sm20S, β1 substrate", "type": "biochemical", "summary_of_the_method": "as §1"}, "Sm20S β1 subunit [4]": {"target": "T3, Sm20S β1 subunit", "experiment": "Dose-response assay of purified Sm20S with Z-LLE-amc", "type": "biochemical", "summary_of_the_method": "as §2"}, "Sm20S β2 subunit [5]": {"target": "T2, Sm20S β2 subunit", "experiment": "Inhibition of single-step enriched Sm20S, β2 substrate", "type": "biochemical", "summary_of_the_method": "as §1"}, "Sm20S β5 subunit [6]": {"target": "T1, Sm20S β5 subunit", "experiment": "Dose-response assay of purified Sm20S with Suc-LLVY-amc", "type": "biochemical", "settings": "500 nM inhibitor", "summary_of_the_method": "as §2"}, "[7]": {"tested_on": "20S proteasome of three Schistosoma species", "experiment": "Cross-species inhibition profile of schistosome lysates", "type": "biochemical, S. mansoni, S. haematobium, S. japonicum", "settings": "lysates pre-incubated with 500 nM", "summary_of_the_method": "(§3)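 Extracts of S. haematobium (0.625 μg/μL), S. japonicum and S. mansoni (1.25 μg/μL each) were enriched by ammonium sulfate precipitation. Proteasome amount was normalized by labelling with 2 μM Me4BodipyFL-Ahx3Leu3VS (37°C, 3 h) and in-gel fluorescence. Extracts were preincubated 1 h with test compound (0.125% DMSO vehicle), then mixed with an equal volume of 20 μM β1/β2 mca substrate or 40 μM Z-FNKL-amc. Buffer: 100 mM Tris pH 7.5, 50 μM E-64, 1 mM AEBSF, 2 μM pepstatin, 0.03% SDS. Triplicate wells at 24°C.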"}, "Sm20S β1 [8]": {"tested_on": "Sm20S β1", "experiment": "Substrate hydrolysis by purified Sm20S, β1 substrates", "type": "biochemical, Schistosoma mansoni", "settings": "between 16 and 250 μM substrate"}, "Sm20S β5 subunit [9]": {"target": "T1, Sm20S β5 subunit", "experiment": "Substrate hydrolysis by purified Sm20S, β5 substrates", "type": "biochemical", "summary_of_the_method": "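Purified Sm20S (10 nM) was incubated with 2-fold serial dilutions of Ac-FNKL-amc or Suc-LLVY-amc. Hydrolysis was monitored at 24°C (ex/em 360/460 nm) and activity was compared as a function of substrate concentration. Technical triplicates.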"}, "[10]": {"tested_on": "20S proteasome β2 subunit of three Schistosoma species", "experiment": "Proteasome inhibition in three Schistosoma species, β2 substrate", "type": "biochemical, S. mansoni, S. haematobium, S. japonicum", "summary_of_the_method": "as §3"}, "[11]": {"tested_on": "20S proteasome β1 subunit of three Schistosoma species", "experiment": "Proteasome inhibition in three Schistosoma species, β1 substrate", "type": "biochemical, S. mansoni, S. haematobium, S. japonicum", "settings": "500 nM, single-step enriched 20S, across the three species", "summary_of_the_method": "as §3"}, "[12]": {"tested_on": "20S proteasome β5 subunit of three Schistosoma species", "experiment": "Proteasome inhibition in three Schistosoma species, β5 substrate", "type": "biochemical, S. mansoni, S. haematobium, S. japonicum", "summary_of_the_method": "as §3"}, "Sj20S β1": {"tested_on": "Sj20S β1", "experiment": "Proteasome inhibition in enriched extract, β1 substrate, S. japonicum", "type": "biochemical", "settings": "1 μM", "summary_of_the_method": "as §3"}, "Sh20S β1": {"tested_on": "Sh20S β1", "experiment": "Proteasome inhibition in enriched extract, β1 substrate, S. haematobium", "type": "biochemical", "settings": "1 μM", "summary_of_the_method": "as §3"}, "Sm20S β1 [13]": {"tested_on": "Sm20S β1", "experiment": "Proteasome inhibition in enriched extract, β1 substrate, S. mansoni", "type": "biochemical", "settings": "1 μM", "summary_of_the_method": "as §3"}, "Sm20S β1 [14]": {"tested_on": "Sm20S β1", "experiment": "Inhibition of Sm20S hydrolysis of mca-VDQMDGW-K", "type": "biochemical, Schistosoma mansoni"}, "[15]": {"settings": "500 nM, single-step enriched 20S, across the three species"}}, "note": "The star is where a group is joined. K(dnp) = lysine 2,4-dinitrophenyl (Nε-2,4-dinitrophenyl-lysine); Mca = COc1ccc2c(CC(=O)*)cc(=O)oc2c1", "data": [{"compound": "CC(C)C[C@H](NC(=O)[C@H](CCc1ccccc1)NC(=O)CN1CCOCC1)C(=O)N[C@@H](Cc1ccccc1)C(=O)N[C@@H](CC(C)C)C(=O)[C@@]1(C)CO1", "note": "[CFZ, carfilzomib]", "values": [{"measurement": "effect on Sm20S β2 activity", "setting": "Sm20S β2", "result": "inactivated"}, {"measurement": "IC50", "setting": "Sm20S β5 subunit [1]", "result": "2.5 ± 0.51", "unit": "nM"}, {"measurement": "inhibition at 0.5 µM", "setting": "Sm20S β2 subunit [2]", "result": "~40", "unit": "%"}, {"measurement": "IC50 for the β1 subunit", "setting": "Sm20S β1 subunit [3]; single-step enriched Sm20S, β1 substrate", "result": "not inhibitory"}, {"measurement": "inhibition at 0.5 µM", "setting": "Sm20S β1 subunit [4]; read-out: inhibition of β1 subunit activity", "result": "~40", "unit": "%"}, {"measurement": "IC50", "setting": "Sm20S β2 subunit [5]", "result": "288 ± 90", "unit": "nM"}, {"measurement": "inhibition of β5 subunit activity", "setting": "Sm20S β5 subunit [6]", "result": "completely inhibited"}, {"measurement": "cross-species subunit inhibition profile", "setting": "[7]", "result": "inhibited β5 and β2 more than β1"}]}, {"compound": "mca-VDQMDGW-K(dnp)-NH2 (Mca-VDQMDGW-{K(dnp)-NH2}) [VDQMD*GW]", "values": [{"measurement": "cleavage efficiency relative to LLE-amc", "setting": "Sm20S β1 [8]", "result": "~ 2 fold"}]}, {"compound": "Ac-FNKL-amc", "values": [{"measurement": "substrate concentration of maximal cleavage activity", "setting": "Sm20S β5 subunit [9]", "result": 25, "unit": "µM"}, {"measurement": "cleavage rate relative to Suc-LLVY-amc", "setting": "Sm20S β5 subunit [9]; 25 μM substrate", "result": "~ four-fold"}]}, {"compound": "C[C@@]12OC(=O)[C@]1([C@@H](O)[C@@H]1C=CCCC1)NC(=O)[C@@H]2CCCl", "note": "[MZB, marizomib]", "values": [{"measurement": "reduction of β2 activity", "setting": "[10]; [15]", "result": "66 to 48", "unit": "%"}, {"measurement": "reduction of β1 activity", "setting": "[11]", "result": "61 to 34", "unit": "%"}, {"measurement": "reduction of β5 activity", "setting": "[12]; [15]", "result": "complete inactivation"}]}, {"compound": "CCCCCC(=O)N[C@@H](Cc1c[nH]c2ccccc12)C(=O)N[C@@H](Cc1c[nH]c2ccccc12)C(=O)N[C@@H](Cc1ccccc1)C(=O)[C@@]1(C)CO1", "note": "[carmaphycin-17]", "values": [{"measurement": "inhibition of β2 subunits", "setting": "[10]; 1 μM, three species", "result": "~ 60%"}, {"measurement": "reduction of Sj20S β1 activity", "setting": "Sj20S β1", "result": 47, "unit": "%"}, {"measurement": "inhibition of β5 subunits", "setting": "[12]; 1 μM, three species", "result": "complete inhibition"}, {"measurement": "decrease of Sh20S β1 activity", "setting": "Sh20S β1", "result": 20, "unit": "%"}, {"measurement": "decrease of Sm20S β1 activity", "setting": "Sm20S β1 [13]", "result": 20, "unit": "%"}]}, {"compound": "CC(C)C[C@H](NC(=O)[C@H](Cc1ccccc1)NC(=O)c1cnccn1)B(O)O", "note": "[BTZ, bortezomib]", "values": [{"measurement": "effect on Sm20S β2 activity", "setting": "Sm20S β2", "result": "only partially inhibited"}, {"measurement": "IC50", "setting": "Sm20S β5 subunit [1]", "result": "18 ± 2.05", "unit": "nM"}, {"measurement": "inhibition at 0.5 µM", "setting": "Sm20S β2 subunit [2]", "result": "~35", "unit": "%"}, {"measurement": "IC50", "setting": "Sm20S β1 subunit [3]", "result": "49.84 ± 0.24", "unit": "nM"}, {"measurement": "inhibition of β1 subunit activity", "setting": "Sm20S β1 subunit [4]; 500 nM inhibitor, Z-LLE-amc", "result": "completely inactivated"}, {"measurement": "IC50 using the β2 substrate", "setting": "Sm20S β2 subunit [5]; single-step enriched Sm20S, β2 substrate", "result": "did not inhibit"}, {"measurement": "inhibition of β5 subunit activity", "setting": "Sm20S β5 subunit [6]", "result": "completely inactivated"}, {"measurement": "cross-species subunit inhibition profile", "setting": "[7]", "result": "preferentially inhibited β1 and β5"}, {"measurement": "inhibition of mca-VDQMDGW-K(dnp) hydrolysis by Sm20S", "setting": "Sm20S β1 [14]", "result": "inhibited"}]}]}
